# Compound activity (PubChem)
# Sampled rows, rich in hits. Any-hit rate of the full collection: about 7.1%.
# Lung fibro prol – blocks proliferation of human lung fibroblasts; hit rate 1.1% among 85,000; LL 47 human lung fibroblast viability, ATP luminescence; hits give low values; AID 719; viability, % at 10 µM;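 active = viability at or below 50% in the single dose screen; inactive = viability above 50%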;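 also: compound exposure lasted 72 h before the ATP readout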
#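 Test system: LL 47 human lung fibroblasts; Quantity: 1,150 cells/well; Buffer or medium: IMEM plus 15% FBS; Dosing: tenfold compound dosing solution, DMSO at 0.1%; Timing: overnight cell rest, 72 h compound treatment at 37 °C; Detection: ATP-based CellTiter-Glo luminescent readout; Read-out basis: viability percentage against median untreated-cell control; Controls: cell-only wells, no compound.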
# Cav3 T inh – inhibitors of human Cav3.2 T-type calcium channel; hit rate 4% among 100,000; Cav3.2-expressing cells, Fluo-4 calcium fluorescence FDSS; hits give low values; AID 449739; O95180; B-score at 10 µM;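 active = single-dose well whose peak fluorescence ratio is a statistical outlier from its plate by either plate-standardised score or position-corrected B-score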
# H69AR inhibit – growth inhibitors of human H69AR lung tumor cells. H69AR lung tumor viability, ATP luminescence, 72 h; hits give low values. viability, % at 10 µM. hit rate 6% among 85,000;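 active = viability at or below 40%; inactive = viability above 40%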;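 also: multidrug resistant small cell line overexpressing MRP-1 efflux transporter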
# PTEN del growth – PTEN-deleted cell growth suppression; HCT116 PTEN-null viability, CellTiter-Glo, 60 h; hits give low values; viability, % at 10 µM; hit rate 1.2% among 140,000; AID 827;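 active = viability at or below a set limit, 4 SD under the median of all tested compounds, cut at about 3.7% in these data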;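 also: PTEN knockout HCT116 line with beta catenin targeted HCT116 as companion control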
# HCT116 bCat-KO – beta-catenin-lacking colon tumor cell growth suppression; HCT116 beta-catenin knockout viability, CellTiter-Glo, 60 h; hits give low values; viability, % at 10 µM; hit rate 1.5% among 140,000;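 active = viability at or under a set limit, the compound median less 4 SD, cut at about 6% in these data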
# HUVEC prolif 384 – blocks proliferation of human endothelial cells | HUVEC proliferation, CellTiter-Glo luminescence, 72 h; hits give low values | AID 648 | viability, % at 10 µM (by protocol) | hit rate 1.1% among 86,000;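 active = viability at or below 30%; inactive = viability above 30%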
# A number is an active result; n = inactive; x = no result shown.
SMILES,Lung fibro prol,Cav3 T inh,H69AR inhibit,PTEN del growth,HCT116 bCat-KO,HUVEC prolif 384
COc1ccc(/C=C/C(=O)CC(O)(c2ccccc2)C(F)(F)F)cc1 (stereo not drawn),n,n,38,n,n,n
CC(C)(C)C(=O)/C(=C\c1ccc([N+](=O)[O-])cc1)n1cncn1,2.1,n,n,1.6,1.4,2.1
CCCn1c(N2CCN(CC(=O)c3c(C)n(C)c4ccc(OC)cc34)CC2)nc2c1c(=O)[nH]c(=O)n2C,41,n,33,n,n,n
COc1ccc2[nH]c(=O)c(CN(Cc3ccco3)Cc3nnnn3Cc3ccccc3)cc2c1,n,n,x,n,n,n
O=C(COC(=O)Cc1ccsc1)Nc1ccc(Cl)c(S(=O)(=O)N2CCOCC2)c1,x,x,x,n,n,x
O=C(O)c1ccccc1NS(=O)(=O)c1cccc2cccnc12,n,n,n,n,n,n
Cc1ccc(C(=O)CC2(O)C(=O)N(Cc3ccccc3)c3ccccc32)o1 (stereo not drawn),n,n,n,n,n,n
O=c1[nH]c(N2CCN(c3ccccc3)CC2)nc2c1CCCC2,n,n,21.3,n,n,n
CCOC(=O)c1[nH]c(C)c(C(=O)Nc2ccc(Cl)cc2)c1C,n,n,n,n,n,n
CCc1nc(Nc2ccc(OC)c(OC)c2)c2nnn(Cc3ccccc3Cl)c2n1,n,n,n,n,n,26.6
Cc1ccc(C(=O)/C=C/c2ccc(F)cc2)o1,x,x,x,n,n,x
Cc1ccc(C(=O)CC2(O)C(=O)N(CCc3ccccc3)c3ccc(Br)cc32)o1 (stereo not drawn),n,-7.13,n,n,n,n
CC(C)SC1=NC(C)(C)C=C(/C=C/c2c(Cl)cccc2Cl)N1,n,n,n,n,n,n
COc1cccc(-c2nn(-c3ccccc3)cc2C(=O)Nc2nccs2)c1,n,-5.2,36,n,n,n
Fc1ccccc1/C=N/NC(=S)Nc1ccc(Cl)cc1Cl,x,x,x,n,n,x
COC(=O)C1=C(C)N(CCCC(=O)O)C(=O)NC1c1cccs1 (stereo not drawn),x,n,x,0.5,0.4,x
CC1CCN(c2ccccc2NC(=S)NC(=O)c2ccc(-c3cccc([N+](=O)[O-])c3)o2)CC1,n,n,n,n,n,n
COc1cccc(N(CC(=O)N/N=C(\C)c2cccs2)S(C)(=O)=O)c1,x,x,x,n,n,x
CN1CCN(c2ccc([N+](=O)[O-])cc2/C=N/NC(=O)c2cccc([N+](=O)[O-])c2)CC1,x,x,x,n,5.3,x
Cc1cccc(/C=C(\c2nc3ccccc3[nH]2)S(=O)(=O)c2ccccc2)c1,x,x,x,0.9,1.9,x
COc1cccc(C(=O)CSc2nnnn2C2CCCCC2)c1,x,n,x,n,n,x
COc1ccc(C(=O)Nc2nc3ccccc3[nH]2)cc1OC,n,n,n,n,n,n
CCCCC(=O)N/N=C/c1sccc1C,x,x,x,n,n,x
O=S(=O)(Nc1ccc2c(c1)oc1ccccc12)N1CCCC1,n,-5.9,n,n,n,n
O=C(c1cc2ccccc2oc1=O)N(c1ccc(Cl)cc1)C1C=CS(=O)(=O)C1 (stereo not drawn),x,x,x,n,n,x
SMILES,Lung fibro prol,Cav3 T inh,H69AR inhibit,PTEN del growth,HCT116 bCat-KO,HUVEC prolif 384
O=C(/C=C/c1ccccc1)CC(O)(c1ccccc1)C(F)(F)C(F)F (stereo not drawn),32,n,1.3,x,2.8,5.3
CCOc1ccc(NCc2ccccc2OCc2cccc(F)c2)cc1,x,x,x,n,n,x
CC1=CC(C)(C)N(S(=O)(=O)c2ccc(F)cc2)c2ccccc21,n,n,19,n,n,n
CCOC(=O)C(NCCc1ccccc1)(NC(=O)CC)C(F)(F)F (stereo not drawn),x,x,x,n,n,x
COc1ccc(OC)c(NC(=O)C2CCCN(S(=O)(=O)c3c(C)noc3C)C2)c1 (stereo not drawn),n,n,n,n,n,n
CCOC(=O)c1ccc(N/C=C/C(=O)c2ccco2)cc1,n,n,17,n,n,n
N#Cc1ccc(Oc2ccc(/C=N/O)cn2)cc1,x,n,x,n,n,x
Cc1nnc(SCc2ccccc2)nc1/C=C/NOCc1ccc(Cl)cc1Cl,n,n,2.3,n,n,n
Cn1c(/C=N/NC(=O)c2ccccc2Br)nc2ccccc21,x,-4.3,x,n,n,x
Cc1nc(SCC(=O)c2c(C)[nH]c3ccccc23)c2c(=O)n(C)c(=O)n(CC(C)C)c2n1,n,x,39,x,x,n
COc1ccc(OC)c(S(=O)(=O)Nc2ccc(O)c(Sc3ncn[nH]3)c2)c1,x,n,x,n,n,x
CC(C)/C=N/NC(=O)c1ccc(Cl)cc1,x,x,x,n,n,x
CCOC(=O)c1[nH]c(C)c(C(=O)OC(C)C(=O)Nc2ncc(Cl)cc2Cl)c1C (stereo not drawn),n,n,26,n,n,n
Cc1ccccc1Cn1ccc(NC(=O)c2nn(C)cc2[N+](=O)[O-])n1,x,x,x,2.1,3.8,x
COc1ccc(OC)c(/C(O)=C/C(=O)C(=O)Nc2ccccc2OC)c1,n,-8.53,n,n,n,n
CC(C)Oc1ccc(Cl)cc1Nc1nc(NCCO)nc(N2CCCC2)n1,x,n,x,x,x,x
COc1ccc([N+](=O)[O-])cc1NC(=O)c1cn(-c2ccc(Cl)cc2)c(=O)c2ccccc12,x,x,x,n,n,x
CCC1(C)C(Nc2c(C)cccc2C)=NC(=S)N1c1ccc(NC(C)=O)cc1 (stereo not drawn),x,x,x,n,n,x
Clc1ncnc2scc(-c3ccc(Br)cc3)c12,x,x,x,n,n,x
CCCNC(=O)CN(c1cccc(F)c1)S(C)(=O)=O,x,x,x,n,n,x
C/C=C/CSc1nc2c(c(=O)[nH]c(=O)n2C)n1Cc1ccc(C)cc1,n,n,18,n,n,n
Cc1cc(C(=O)N/N=C/c2cc(Br)cc(Br)c2OC(=O)c2ccccc2)n[nH]1,x,x,x,n,5.1,x
CC(C)(C)c1ccc(COC(=O)CNC(=O)CNC(=O)Cc2ccccc2)cc1,x,n,x,n,n,x
O=C(CN1CCN(S(=O)(=O)c2ccc(Br)cc2)CC1)Nc1ccc2c(c1)OCCO2,n,n,17.1,n,n,n
CCCCOc1ccccc1C1CC(=O)NC2=C1C(=O)CCC2 (stereo not drawn),48,x,28,n,n,n
CCOC(=O)C1CCN(CC(O)COc2ccc(C(C)(C)CC)cc2)CC1 (stereo not drawn),n,n,25.7,n,n,n
CC(C)(Oc1ccc(Cl)cc1)C(=O)N1CCN(c2ccccn2)CC1,x,-4.49,x,n,n,x
CC(=O)Nc1ccc(S(=O)(=O)N2CCc3c(Cl)cccc3C2)cc1,n,-4.34,n,n,n,n
C=CCN1C(=O)C(C)(C)N(C(C)=O)c2ccccc21,x,x,x,n,n,x
